Experimental data: ChEMBL document CHEMBL2311355, “A class of 5-nitro-2-furancarboxylamides with potent trypanocidal activity against Trypanosoma brucei in vitro” (J Med Chem, 2013)

Tests used:
HeLa = assay: Cytotoxicity against human HeLa cells after 65 hrs by Alamar blue assay; format: cell-based
[1] = test system: Trypanosoma brucei brucei; assay: Trypanocidal activity against bloodstream form of Trypanosoma brucei brucei 427 after 72 hrs by Alamar blue assay; format: functional, organism-based; details: Trypanosoma brucei, 427, 72 h
Method in brief: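 Bloodstream-form T. b. brucei strain 427 grown at 37°C in HMI9 with 10% fetal calf serum and 2.5 µg ml-1 G418, exposed to serially diluted compounds for 72 h. Viability read by Alamar Blue. Four replicates; EC50 ± standard deviation and slope factor from curve fitting.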

[2] = Selectivity ratio of EC50 for bloodstream form of nifurtimox-resistant Trypanosoma brucei to EC50 for bloodstream form of wild type Trypanosoma brucei brucei 427; format: functional
Trypanosoma brucei [3] = assay: Trypanocidal activity against bloodstream form of N-(4-(allyloxy)-3-(trifluoromethyl)phenyl)-5-nitrofuran-2-carboxamide-resistant Trypanosoma brucei after 72 hrs by Alamar blue assay; format: functional, organism-based
[4] = Selectivity index, ratio of EC50 for human HeLa cells to EC50 for bloodstream form of Trypanosoma brucei brucei 427; format: toxicity, cell-based; details: read-out: Ratio EC50
[5] = test system: Trypanosoma brucei rhodesiense; assay: Trypanocidal activity against Trypanosoma brucei rhodesiense Z310 after 72 hrs by Alamar blue assay; format: functional, organism-based; details: Z310, 72 h
Method in brief: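 T. b. rhodesiense strain Z310 cultured at 37°C in HMI9 with 10% fetal calf serum, without G418, and exposed to compounds for 72 h. Alamar Blue viability read-out. Four replicates; EC50 ± standard deviation from curve fitting.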

Trypanosoma brucei [6] = assay: Antitrypanosomal activity against trypomastigote form of Trypanosoma brucei; format: functional, organism-based
Method in brief: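 Bloodstream-form T. b. brucei strain 427 grown at 37°C in HMI9 with 10% fetal calf serum and 2.5 μg ml-1 G418; viability read by Alamar Blue after 72 h compound exposure. Four replicates, EC50 ± standard deviation and slope factor from curve fitting.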

[7] = test system: Trypanosoma brucei brucei; assay: Ratio of nifurtimox EC50 to compound EC50 for bloodstream form of wild type Trypanosoma brucei brucei 427; format: functional
[8] = Selectivity ratio of EC50 for bloodstream form of N-(4-(allyloxy)-3-(trifluoromethyl)phenyl)-5-nitrofuran-2-carboxamide-resistant Trypanosoma brucei to EC50 for bloodstream form of wild type Trypanosoma brucei brucei 427; format: functional
Trypanosoma brucei [9] = assay: Trypanocidal activity against bloodstream form of nifurtimox-resistant Trypanosoma brucei after 72 hrs by Alamar blue assay; format: functional, organism-based

SMILES	EC50 (HeLa) [nM]	EC50 [1] [nM]	selectivity ratio [4]	further results
CCc1cc(C(N)=O)c(NC(=O)c2ccc([N+](=O)[O-])cc2)s1	> 20000	> 20000		
N=C(N)c1ccc(OCCCCCOc2ccc(C(=N)N)cc2)cc1 [PENTAMIDINE]				Ratio EC50 [2]: 2; EC50 (Trypanosoma brucei [3]): 1.1 nM
COc1ccc(NC(=O)c2ccc([N+](=O)[O-])o2)cc1C	> 20000	38	> 525	
O=C(Nc1ccc(O)c(C(F)(F)F)c1)c1ccc([N+](=O)[O-])o1	> 20000	2200	> 9	
CCCCOC(=O)c1cc(CC)sc1NC(=O)c1ccc([N+](=O)[O-])o1	> 20000	32.6	> 625	
COC(=O)c1ccc([N+](=O)[O-])o1	> 20000	67000		
O=C(Nc1ccccc1)c1ccc([N+](=O)[O-])o1	> 20000	28.1	> 710	
COc1cccc(NC(=O)c2ccc([N+](=O)[O-])o2)c1	> 20000	58.6	> 345	
Cc1csc(N)c1C(N)=O	> 20000	65100		
CCc1cc(C(=O)NCCO)c(NC(=O)c2ccc([N+](=O)[O-])o2)s1	> 20000	79.6	> 253	
O=C(Nc1ccc(C(F)(F)F)cc1)c1ccc([N+](=O)[O-])o1	> 20000	126	> 158	EC50 [5]: 159 nM
O=C(Nc1cc(C(F)(F)F)cc(C(F)(F)F)c1)c1ccc([N+](=O)[O-])o1	> 10000	128	> 78	
COc1ccc(NC(=O)c2ccc([N+](=O)[O-])o2)cc1	> 20000	76.5	> 261	
O=C(Nc1ccccc1)c1ccco1	> 20000	> 20000		
O=C(NNC(=O)c1ccc([N+](=O)[O-])o1)c1ccc2ccccc2c1				EC50 (Trypanosoma brucei [6]): 130 nM
C=CCOc1ccc(NC(=O)c2ccc([N+](=O)[O-])o2)cc1C(F)(F)F	> 20000	2.4	> 8330	EC50 [5]: 2.9 nM; Ratio EC50 [7]: 1000; Ratio EC50 [2]: 3; Ratio EC50 [8]: 14; EC50 (Trypanosoma brucei [3]): 29.3 nM; EC50 (Trypanosoma brucei [9]): 7.8 nM
O=C(NC1CCCCC1)c1ccc([N+](=O)[O-])o1	> 20000	231	> 86	
O=[N+]([O-])c1ccc(CNc2ccccc2)o1	> 20000	113000		
COC(=O)c1ccc(NC(=O)c2ccc([N+](=O)[O-])o2)cc1	> 20000	680	> 29	
CCc1cc(C(=O)OC)c(NC(=O)c2ccc([N+](=O)[O-])o2)s1	> 20000	21	> 950	
CCNC(=O)c1cc(CC)sc1NC(=O)c1ccc([N+](=O)[O-])o1	> 20000	147	> 136	EC50 [5]: 202 nM
CCc1cc(C(N)=O)c(NC(=O)c2n[nH]cc2[N+](=O)[O-])s1	> 20000	> 300000		
C=CCOc1ccc(N(CC=C)C(=O)c2ccc([N+](=O)[O-])o2)cc1C(F)(F)F	> 20000	2200	> 9	
CCCCNC(=O)c1cc(CC)sc1NC(=O)c1ccc([N+](=O)[O-])o1	> 20000	336	> 60	

SMILES	EC50 (HeLa) [nM]	EC50 [1] [nM]	selectivity ratio [4]	further results
O=C(Nc1ccc(Cl)cc1)c1ccc([N+](=O)[O-])o1	> 20000	412	> 48	
O=C(NCc1ccccn1)c1ccc([N+](=O)[O-])o1	> 20000	291	> 68	
O=C(NCc1cccc(C(F)(F)F)c1)c1ccc([N+](=O)[O-])o1	> 20000	17.4	> 1150	
C=CCOc1ccc(NC(=O)c2ccc([N+](=O)[O-])o2)cc1	> 20000	7.73	> 258	
O=C(NCc1ccccc1)c1ccc([N+](=O)[O-])o1	> 20000	27.3	> 732	
O=C(Nc1cccc(Br)c1)c1ccc([N+](=O)[O-])o1	> 20000	104	> 192	
CCOC(=O)c1cc(CC)sc1NC(=O)c1ccc([N+](=O)[O-])o1	> 20000	31.3	> 640	EC50 [5]: 44.2 nM; Ratio EC50 [7]: 100
CCCCc1cc(C(=O)OCC)c(NC(=O)c2ccc([N+](=O)[O-])o2)s1	> 20000	125	> 160	
CCOC(=O)c1cc(CC)sc1NC(=O)c1ccco1	> 20000	> 20000		
CCc1cc(C(=O)O)c(NC(=O)c2ccc([N+](=O)[O-])o2)s1	> 20000	959		
CCc1cc(C(N)=O)c(NC(=O)c2ccc([N+](=O)[O-])o2)s1	> 20000	17.3	> 1160	EC50 [5]: 23.1 nM
CCc1cc(C(N)=O)c(NC(=O)c2cccc([N+](=O)[O-])c2)s1	> 20000	2600	> 8	
CCOC(=O)c1ccsc1NC(=O)c1ccc([N+](=O)[O-])o1	> 20000	72.3	> 278	
Nc1nc(N)nc(Nc2ccc([As]3SCC(CO)S3)cc2)n1 (stereo not given) [MELARSOPROL]				EC50 [5]: 7.8 nM
CCc1cc(C(N)=O)c(N)s1	> 20000	32600		
COc1cc(NC(=O)c2ccc([N+](=O)[O-])o2)cc(C(F)(F)F)c1	> 20000	26.6	> 752	
CCc1cc(C(N)=O)c(NC(=O)c2ccccc2[N+](=O)[O-])s1	> 20000	26100		
O=C(Nc1cccc(C(F)(F)F)c1)c1ccc([N+](=O)[O-])o1	> 20000	4.69	> 4450	EC50 [5]: 9.4 nM
O=C(Nc1ccc(O)cc1)c1ccc([N+](=O)[O-])o1	> 20000	394	> 50	
CCc1cc(C(N)=O)c(NCc2ccc([N+](=O)[O-])o2)s1	> 20000	5300	> 4	
CC1CS(=O)(=O)CCN1/N=C/c1ccc([N+](=O)[O-])o1 (stereo not given) [NIFURTIMOX]	91200		38	EC50 [5]: 1710 nM; Ratio EC50 [8]: 3; EC50 (Trypanosoma brucei [3]): 7300 nM
COc1ccc(NC(=O)c2ccc([N+](=O)[O-])o2)cc1C(F)(F)F	> 20000	7.8	> 2560	
O=C(Nc1cccs1)c1ccc([N+](=O)[O-])o1	> 20000	62.6	> 322	
